# A selection: hits, their analogues and other compounds. The true share with any hit is near 1.9%.
# DNA FID counter-1: compounds displacing fluorescent DNA intercalator, primary screen, artefact control for HCV NS3 helicase inhibitor project, biochemical, FID fluorescence; inhibition, % at 7.9 µM; 0.17% of 290,000 active; DNA fluorescent intercalator displacement;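 note: 0% = vehicle and 100% = reference compound; higher means more ethidium bromide displaced from hairpin DNA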
# IMP-1 inhibitor: IMP-1 metallo-beta-lactamase inhibitors, primary screen, biochemical, epi-absorbance readout, Pseudomonas aeruginosa enzyme; purified IMP-1, nitrocefin hydrolysis, epi-absorbance fluorescence; 0.45% of 290,000 active; inhibition, % at 5.6 µM; metallo-beta-lactamase IMP-1 (Pseudomonas aeruginosa);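 active = inhibition above the mean plus 3 SD of all compounds in the same screening run, cut at about 4.5% in these data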;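 note: 0% = IMP-1 with DMSO and 100% = DMSO wells lacking enzyme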
#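 Material – recombinant IMP-1 enzyme, purified · Amount – IMP-1 0.2 nM before substrate addition · Medium – HEPES buffer pH 7.1 with ZnSO4 and Brij 35 · Timing – 25 °C, 15 min preincubation, 25 min reaction · Measured by – plate fluorescence quenching by hydrolysis product, ex 480/em 530 nm · Read-out – percent enzyme inhibition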
# VIM-2 inhibitor: VIM-2 metallo-beta-lactamase inhibitors, primary screen, biochemical, epi-absorbance readout, Pseudomonas aeruginosa enzyme. 0.89% of 290,000 active. purified VIM-2, nitrocefin hydrolysis, epi-absorbance fluorescence. inhibition, % at 5.6 µM;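 active = inhibition above the mean of all tested compounds plus 3 SD, cutoff set per screening run, cut at about 7.5% in these data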;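 note: red hydrolysis product quenches plate fluorescence so inhibitors raise well fluorescence; 0% = enzyme with DMSO and 100% = DMSO without enzyme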
# NS3 helicase inh: inhibitors of HCV NS3 helicase, primary screen, biochemical, Cy5 molecular beacon fluorescence; Hepatitis C virus NS3 helicase; NS3 helicase DNA unwinding; 0.56% of 290,000 active; inhibition, % at 10.9 µM;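 active = inhibition above the mean of all tested compounds plus 3 SD, set per campaign, cut at about 35% in these data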;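 note: 0% = DMSO wells and 100% = thioflavine S control wells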
#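 test system = hepatitis C virus NS3 helicase domain fragment enzyme | reagent = annealed dual-labelled DNA beacon duplex, ATP-started | times = 1 h at 25 °C | detection = Cy5 fluorescence, 0 and 60 min reads | read-out basis = percent inhibition from t60/t0 fluorescence ratio | control set = DMSO and thioflavine S | replication = one well per compound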
# VIM-2 inh confirm: P. aeruginosa VIM-2 enzyme inhibition – biochemical, epi-absorbance, HTS, confirmation; 73% of 200 active; purified VIM-2 enzyme, nitrocefin absorbance; inhibition, % at 5.6 µM; AID 1860, 2009; shares compounds with IMP-1 inhibitor; in the data active = inhibition above about 8%;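 note: 0% = enzyme with vehicle and 100% = no enzyme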
# TEM-1 inh 2: Serine beta-lactamase TEM-1 inhibition, biochemical epi-absorbance counter-screen for IMP-1/VIM-2 inhibitor program. shares compounds with IMP-1 inhibitor. TEM-1 beta-lactamase, nitrocefin absorbance inhibition. inhibition, % at 5.6 µM. 50% of 200 active; in the data active = inhibition above about 0.66%
# Target sequence (P62593 whole entry, looked up): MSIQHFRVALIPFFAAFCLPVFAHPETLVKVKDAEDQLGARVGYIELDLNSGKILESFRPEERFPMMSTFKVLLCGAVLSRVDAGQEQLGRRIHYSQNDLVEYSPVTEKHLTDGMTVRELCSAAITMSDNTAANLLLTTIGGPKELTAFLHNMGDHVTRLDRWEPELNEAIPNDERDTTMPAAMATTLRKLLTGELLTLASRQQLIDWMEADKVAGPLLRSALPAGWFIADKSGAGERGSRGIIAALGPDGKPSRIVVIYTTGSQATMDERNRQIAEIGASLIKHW
# IMP-1 confirm: IMP-1 metallo-beta-lactamase inhibitors, confirmation, biochemical, epi-absorbance, hits shared with VIM-2 screen; shares compounds with IMP-1 inhibitor; purified IMP-1 enzyme, absorbance substrate hydrolysis; inhibition, % at 5.6 µM; 60% of 200 active; in the data active = inhibition above about 4.9%;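 note: 0% = enzyme with vehicle and 100% = vehicle without enzyme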
# NS3 hel confirm: HCV NS3 helicase inhibitors, retest, confirmation, biochemical, Cy5 molecular beacon fluorescence, triplicate | shares compounds with NS3 helicase inh | NS3 helicase DNA unwinding | inhibition, % at 10.9 µM | 31% of 1,600 active;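 active = inhibition above the mean of all tested compounds plus 3 SD, cutoff set per campaign, cut at about 36% in these data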
# DNA FID counter-2: compounds displacing fluorescent DNA intercalator, artefact control for HCV NS3 helicase inhibitor project, biochemical, FID fluorescence, triplicate. shares compounds with NS3 helicase inh. DNA fluorescent intercalator displacement. inhibition, % at 7.9 µM. 4% of 1,600 active. AID 1945, 2009;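 note: 0% = vehicle and 100% = reference compound; higher means more displacement of ethidium bromide from the DNA hairpin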
# An asterisk follows results filed as active; nt = no result shown. Cut-off read from the data, not from the text of the source, unless noted: active = inhibition above about 37%; inactive = the rest.
SMILES,DNA FID counter-1,IMP-1 inhibitor,VIM-2 inhibitor,NS3 helicase inh,VIM-2 inh confirm,TEM-1 inh 2,IMP-1 confirm,others
COC(=O)c1ccc(Nc2cc(C)nc3nc(C)nn23)cc1,-2,2,7,-2,nt,nt,nt,
CS(=O)(=O)Nc1cccc(-c2cn3c(n2)SCC3)c1,-2,-2,-1,9,nt,nt,nt,
COc1ccc(-c2nnc3c4ccccc4c(C)nn23)cc1,-17,-2,7,-22,nt,nt,nt,
CCN(CC)C1=CC2=CC(=C(C#N)C#N)CCC2CC1 (configuration not stated),-17,47*,36*,20,60*,79*,58*,
O=C(O)Cn1cc(C(=S)N2CCCCC2)c2ccccc21,-16,5.0*,9.2*,-1,-3,-6,-4,
CCCCC(=O)Nc1nc(C)c(-c2csc(Nc3ccccc3OC)n2)s1,-3,-3,-1,-8,nt,nt,nt,
CCCCNc1c2c3c(cccc3n(C)c1=O)C(=O)c1ccccc1-2,-6,28*,23*,-1,34*,53*,28*,
C=CCN=c1scc(-c2ccco2)n1/N=C/c1ccc(O)c(O)c1O,-19,-1,-4,40*,nt,nt,nt,NS3 hel confirm=-2;DNA FID counter-2=14
c1ccc(-c2nc(NCc3ccco3)c3ccccc3n2)nc1,1,8.8*,15*,-3,13*,-3,1,
O=C(C1=C(O)C(=O)N(CCc2ccccc2)C1c1ccncc1)c1cc2ccccc2o1 (configuration not stated),-41,-3,-2,39*,nt,nt,nt,NS3 hel confirm=13;DNA FID counter-2=-28
O=C(NCCCN1CCOCC1)C(=O)N/N=C/c1ccc2c(c1)OCO2,4,-3,-6,7,nt,nt,nt,
O=C(CCCN1C(=O)/C(=C/c2ccco2)SC1=S)Nc1cccc(C(=O)O)c1,6,4,0,56*,nt,nt,nt,NS3 hel confirm=88*;DNA FID counter-2=4
COc1ccc([N+](=O)[O-])cc1/C=N/Nc1nn[nH]n1,11,-2,0,-2,nt,nt,nt,
Cc1ccc(NC(=O)CSc2nnc(-c3ccco3)c(-c3ccco3)n2)cc1,-6,2,0,42*,nt,nt,nt,NS3 hel confirm=87*;DNA FID counter-2=19
O=c1[nH]c(SCc2nc3ccccc3c(=O)n2-c2ccccc2)nc2ccccc12,-6,1,2,2,nt,nt,nt,
Cc1ccccc1-c1nnc2c3ccccc3c(C)nn12,-11,-2,0,-5,nt,nt,nt,
CN(C)C(=O)CCC(=O)N1CCCC(C(=O)c2ccc(C(F)(F)F)cc2)C1 (configuration not stated),-16,-1,-3,-3,nt,nt,nt,
CC(C)n1cc(/C=C/c2cc[n+](C)cc2)c2ccccc21,6,12*,18*,8,14*,6.7*,8.4*,
COc1ccc2nc(NC(=O)c3ccc([N+](=O)[O-])o3)sc2c1,6,-6,-5,64*,nt,nt,nt,NS3 hel confirm=7;DNA FID counter-2=10
CC(C)N1CCC(N2CCN(Cc3ccc(-c4ccc(Cl)cc4)o3)CC2CCO)CC1 (configuration not stated),13,0,2,12,nt,nt,nt,
CN(C)c1ccc(/C=N/N(CCO)C2=NS(=O)(=O)c3ccccc32)cc1,-25,18*,42*,-12,40*,42*,30*,
Cc1ccc(N2C(=O)c3cccc4cccc(c34)C2=O)cc1,1,-1,-6,6,nt,nt,nt,
CC1(c2ccc3ccccc3c2)NC(=O)N(CC(=O)N2CCN(c3ccccc3O)CC2)C1=O (configuration not stated),-47,-3,-2,7,nt,nt,nt,
CCc1cc(=O)oc2cc(C)c(CN3CCCC(C)C3)c(O)c12 (configuration not stated),-23,16*,8.4*,25,10*,-3,1,
CC(=O)Oc1cc2cccc(OC(C)=O)c(=O)c2c(OC(C)=O)c1OC(C)=O,-7,8.9*,7,53*,2,-3,-2,NS3 hel confirm=-7;DNA FID counter-2=8
SMILES,DNA FID counter-1,IMP-1 inhibitor,VIM-2 inhibitor,NS3 helicase inh,VIM-2 inh confirm,TEM-1 inh 2,IMP-1 confirm,others
CCOC(=O)c1cnc2c(C(=O)OC)cccc2c1NCCN1CCOCC1,-11,-3,0,3,nt,nt,nt,
O=S(=O)(c1ccccc1)N1CCN(CCO)CC1,-3,-1,-1,-6,nt,nt,nt,
CCN(CC)c1ccc2c(-c3ccc(S(=O)(=O)O)cc3S(=O)(=O)[O-])c3ccc(=[N+](CC)CC)cc-3oc2c1,nt,104*,104*,51*,85*,150*,80*,NS3 hel confirm=84*
CC1=CC2=NC(=O)/C(=C/c3coc4ccc(Cl)cc4c3=O)C(=N)N2O1,-3,9.4*,13*,42*,7.8*,-2,2,NS3 hel confirm=-20;DNA FID counter-2=5
O=C1CSC(=S)N1/N=C/c1cc(Br)c(O)c(Br)c1,-10,23*,13*,31,26*,3.6*,37*,
Cc1c(CCC(=O)O)c(=O)oc2cc3occ(-c4ccc(Cl)cc4)c3cc12,-17,-1,1,-19,nt,nt,nt,
O=c1c2ccccc2ncn1-c1ccc(Cl)c(Cl)c1,0,-3,-3,-3,nt,nt,nt,
CCCN(CCC)Cc1cc(=O)oc2cc3c(cc12)CCC3,-9,-2,-2,-7,nt,nt,nt,
CC(C)(C)C1C=C(Sc2ccccc2)C(=O)O1 (configuration not stated),-3,51*,8.8*,2,-1,-3,15*,
O=C(NC1CC1)C1CCN(c2ncnc3c2sc2cccc(F)c23)CC1,-15,5.1*,14*,11,28*,-6,-1,
COC(=O)c1sccc1NC(=O)c1ccc(C#N)cc1,-8,32*,16*,1,14*,0,22*,
O=C(CCCCCBr)N1CCC(CC2CC(c3cccc(Br)c3)=NO2)(C(=O)NCC2CCCCC2)CC1 (configuration not stated),-27,-3,-2,-31,nt,nt,nt,
CCCCCCc1c(C)c2ccc(OCC(=O)N3CCC[C@H]3C(=O)O)c(C)c2oc1=O,-16,-2,-4,14,nt,nt,nt,
Cn1c(=O)c(NCCO)c2c3c(cccc31)C(=O)c1ccccc1-2,-71,96*,90*,1,108*,158*,95*,
Cc1[nH]n(C(N)=S)c(=O)c1N=Nc1cccc(Cl)c1,-8,-3,-7,58*,nt,nt,nt,NS3 hel confirm=-20;DNA FID counter-2=17
CCNC(=O)/C(C#N)=C/c1c(N2CCCCCC2)nc2ccccn2c1=O,-27,-1,2,-1,nt,nt,nt,

# Assay outcomes deposited in PubChem BioAssay by The Scripps Research Institute Molecular Screening Center.
